Changes are numbered by the printed parent chain.
Experiments:
Conditions in all cases: stereoisomer not certain
[1] = biological target: T1, OR5B17 (Homo sapiens) (UniProt Q8NGF7)
T1 sequence (whole entry): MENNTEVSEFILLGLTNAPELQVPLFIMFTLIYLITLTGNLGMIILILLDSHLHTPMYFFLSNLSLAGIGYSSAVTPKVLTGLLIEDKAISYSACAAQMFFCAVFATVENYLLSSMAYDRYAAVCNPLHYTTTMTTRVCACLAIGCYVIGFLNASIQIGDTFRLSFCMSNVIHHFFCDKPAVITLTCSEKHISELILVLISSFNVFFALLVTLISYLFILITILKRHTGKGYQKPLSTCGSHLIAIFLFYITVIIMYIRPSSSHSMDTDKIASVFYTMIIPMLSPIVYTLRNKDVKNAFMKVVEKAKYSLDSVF
Outline: (§1)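 Each entry records the cell line, G-protein, co-transfected protein and tags used. Methods varied with the source, often transient luciferase assays in mammalian cell lines. A receptor–molecule pair is called responsive (active) if the original authors judged its signal statistically different from baseline and non-responsive (inactive) otherwise.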

[2] = biological target: T2, OR5AR1 (Homo sapiens) (UniProt Q8NGP9)
T2 sequence (whole entry): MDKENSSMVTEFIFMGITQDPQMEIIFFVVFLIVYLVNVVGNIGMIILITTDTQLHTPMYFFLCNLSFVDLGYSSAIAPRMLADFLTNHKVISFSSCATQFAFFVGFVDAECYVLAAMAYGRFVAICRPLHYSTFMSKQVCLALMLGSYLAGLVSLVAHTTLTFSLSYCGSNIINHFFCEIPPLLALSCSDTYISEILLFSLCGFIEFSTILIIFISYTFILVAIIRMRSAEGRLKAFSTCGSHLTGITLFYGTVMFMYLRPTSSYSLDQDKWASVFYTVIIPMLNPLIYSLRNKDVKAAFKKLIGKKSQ
Outline: as §1

[3] = biological target: T3, OR5AS1 (Homo sapiens) (UniProt Q8N127)
T3 sequence (whole entry): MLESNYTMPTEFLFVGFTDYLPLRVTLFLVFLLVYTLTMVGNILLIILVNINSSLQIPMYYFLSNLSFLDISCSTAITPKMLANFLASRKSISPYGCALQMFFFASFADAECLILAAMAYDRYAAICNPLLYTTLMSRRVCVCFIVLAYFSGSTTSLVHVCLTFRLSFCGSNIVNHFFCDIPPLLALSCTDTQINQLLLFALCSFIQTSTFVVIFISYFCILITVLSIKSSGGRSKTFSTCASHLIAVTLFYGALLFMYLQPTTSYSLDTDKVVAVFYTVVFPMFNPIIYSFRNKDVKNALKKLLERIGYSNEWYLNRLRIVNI
Outline: as §1

[4] = biological target: T4, OR5AU1 (Homo sapiens) (UniProt Q8NGC0)
T4 sequence (whole entry): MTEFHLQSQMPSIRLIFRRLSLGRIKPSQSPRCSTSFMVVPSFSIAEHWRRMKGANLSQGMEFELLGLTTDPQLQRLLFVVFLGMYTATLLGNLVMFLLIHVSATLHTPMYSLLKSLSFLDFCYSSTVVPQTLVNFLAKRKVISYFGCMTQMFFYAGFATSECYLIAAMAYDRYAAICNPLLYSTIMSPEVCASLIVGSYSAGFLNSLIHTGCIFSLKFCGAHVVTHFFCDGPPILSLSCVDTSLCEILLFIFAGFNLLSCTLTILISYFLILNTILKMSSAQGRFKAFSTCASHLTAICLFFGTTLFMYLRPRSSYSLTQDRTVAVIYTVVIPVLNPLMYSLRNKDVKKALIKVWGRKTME
Outline: as §1

[5] = biological target: T5, OR5B12 (Homo sapiens) (UniProt Q96R08)
T5 sequence (whole entry): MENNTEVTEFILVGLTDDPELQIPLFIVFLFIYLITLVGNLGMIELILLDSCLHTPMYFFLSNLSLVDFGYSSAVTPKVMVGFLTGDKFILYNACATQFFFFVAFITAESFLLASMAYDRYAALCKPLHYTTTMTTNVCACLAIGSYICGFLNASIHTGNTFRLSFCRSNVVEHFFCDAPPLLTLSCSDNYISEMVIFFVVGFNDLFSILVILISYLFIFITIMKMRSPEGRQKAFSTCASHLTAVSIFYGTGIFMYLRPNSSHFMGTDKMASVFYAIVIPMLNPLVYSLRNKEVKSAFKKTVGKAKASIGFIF
Outline: as §1

[6] = biological target: T6, OR5B2 (Homo sapiens) (UniProt Q96R09)
T6 sequence (whole entry): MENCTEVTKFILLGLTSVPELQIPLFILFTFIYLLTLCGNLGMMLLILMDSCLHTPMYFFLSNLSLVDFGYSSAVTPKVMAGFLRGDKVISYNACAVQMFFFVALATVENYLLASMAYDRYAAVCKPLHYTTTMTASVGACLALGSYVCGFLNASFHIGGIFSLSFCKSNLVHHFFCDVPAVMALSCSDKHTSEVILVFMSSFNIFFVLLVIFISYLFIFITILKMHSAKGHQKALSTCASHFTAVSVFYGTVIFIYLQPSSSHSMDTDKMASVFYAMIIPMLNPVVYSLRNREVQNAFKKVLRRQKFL
Outline: as §1

[7] = biological target: T7, OR5B21 (Homo sapiens) (UniProt A6NL26)
T7 sequence (whole entry): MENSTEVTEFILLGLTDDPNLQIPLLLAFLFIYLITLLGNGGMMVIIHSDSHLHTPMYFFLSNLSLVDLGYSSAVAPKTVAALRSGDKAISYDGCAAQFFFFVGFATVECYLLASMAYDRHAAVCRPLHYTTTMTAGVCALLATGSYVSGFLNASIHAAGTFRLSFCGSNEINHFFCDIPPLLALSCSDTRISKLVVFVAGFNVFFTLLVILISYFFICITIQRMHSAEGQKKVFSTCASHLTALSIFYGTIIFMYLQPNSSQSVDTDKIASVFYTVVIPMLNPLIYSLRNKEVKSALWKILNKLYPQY
Outline: as §1

[8] = biological target: T8, OR5B3 (Homo sapiens) (UniProt Q8NH48)
T8 sequence (whole entry): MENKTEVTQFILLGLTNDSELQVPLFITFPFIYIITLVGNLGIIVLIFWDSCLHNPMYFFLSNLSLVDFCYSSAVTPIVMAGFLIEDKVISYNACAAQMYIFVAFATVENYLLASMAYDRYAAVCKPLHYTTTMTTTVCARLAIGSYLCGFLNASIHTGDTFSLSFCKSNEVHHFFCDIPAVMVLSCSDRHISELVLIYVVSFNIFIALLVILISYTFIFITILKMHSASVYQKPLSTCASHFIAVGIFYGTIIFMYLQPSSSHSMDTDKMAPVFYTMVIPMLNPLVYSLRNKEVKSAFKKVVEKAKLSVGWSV
Outline: as §1

[9] = tested on: T9, OR5B2 E6D
T9 sequence (whole entry): T6 sequence (whole entry) with E6D
Outline: as §1

[10] = tested on: T10, OR5B3 I198V G247A
T10 sequence (whole entry): T8 sequence (whole entry) with I198V, G247A
Outline: as §1

Measured: odorant receptor agonist call

CC1CC(C)(c2ccccc2)CO1 (stereo unspecified)
inactive: [1]

CCC=C(C)C(O)CCCCC (stereo unspecified)
inactive: [1]

CCCCCC(S)C(C)CO (stereo unspecified)
inactive: [2] | [3] | [4] | [5] | [1] | [6] | [7] | [8]

CCC(S)C(C)CO (stereo unspecified)
inactive: [2] | [3] | [4] | [5] | [1] | [6] | [7] | [8]

CCCCCCC=CCCC=O
inactive: [2] | [3] | [4] | [5] | [1] | [6] | [9] | [7] | [8] | [10]

CC1=NC(C)C(C)S1 (stereo unspecified)
inactive: [2] | [3] | [4] | [5] | [1] | [6] | [9] | [7] | [8] | [10]

CC(C)=CCCC(C)CC=O (stereo unspecified)
inactive: [1]

CCC1OC(C)=C(O)C1=O (stereo unspecified)
inactive: [2] | [3] | [4] | [5] | [1] | [6] | [9] | [7] | [8] | [10]

Cc1cnc(C)c(C)n1
inactive: [2] | [3] | [4] | [5] | [1] | [6] | [9] | [7] | [8] | [10]

CCOC(=O)CC1(C)OCCO1
inactive: [1]

CC(=O)c1c(C)c([N+](=O)[O-])c(C(C)(C)C)c([N+](=O)[O-])c1C
inactive: [2] | [3] | [4] | [5] | [1] | [6] | [7] | [8]

CCCC(S)CCOC(C)=O (stereo unspecified)
inactive: [2] | [3] | [4] | [5] | [1] | [6] | [9] | [7] | [8] | [10]

CC1=C(O)C(=O)C(C)O1 (stereo unspecified)
inactive: [2] | [3] | [4] | [5] | [1] | [6] | [9] | [7] | [8] | [10]

CC(CO)CS (stereo unspecified)
inactive: [2] | [3] | [4] | [5] | [1] | [6] | [7] | [8]

CC1=C(O)C(=O)OC1C (stereo unspecified)
inactive: [2] | [3] | [4] | [5] | [1] | [6] | [9] | [7] | [8] | [10]

CCC1OC(=O)C(O)=C1C (stereo unspecified)
inactive: [2] | [3] | [4] | [5] | [1] | [6] | [9] | [7] | [8] | [10]

CC1CCCCCCCCCCCCC(=O)C1 (stereo unspecified)
inactive: [2] | [3] | [4] | [5] | [1] | [6] | [7] | [8]

CCCCC(S)C(C)CO (stereo unspecified)
inactive: [2] | [3] | [4] | [5] | [1] | [6] | [7] | [8]

CCCCCC(=O)C(C)C(C)=O (stereo unspecified)
inactive: [2] | [3] | [4] | [5] | [1] | [6] | [7] | [8]

CCc1ccc(CC(C)(C)C=O)cc1
active: [1]

Reference: the M2OR odorant receptor database
